Assay results as given in article PMC4101349 (Translational Oncology, 2014).

How the values were obtained:
[1] = Complete blood profile in treated mice; type: in vivo, BALB/c nude mice; conditions: 10th day
Procedure, shortened: (§1)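 Male BALB/c nude mice, six weeks old, received vehicle, test compound, PI3K inhibitor, or both. The test compound was given at 5 mg/kg i.v. on days 0, 2, 4, 6 and 8; the inhibitor at 40 mg/kg i.p. daily. Vehicle was 0.9% saline with 8% DMSO, 6% Tween-80 and 16% cremophor. Hematological and serum biochemical parameters were measured 1 day after the last i.v. injection.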

[2] = system: DNA repair proteins (Mre11, Nbs1, pNbs1, Rad50, Rad51, FANCD2); assay: Western blot of DNA repair proteins in lung cancer cells; type: cell-based, human; conditions: LY294002 40 μM with 20 μM BO-1509, 24 hours; H460, A549, PC9, PC9/gef B4
Procedure, shortened: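 H460, A549, PC9 and PC9/gef B4 cells were treated for 24 h with 10-80 μM test compound. Alternatively, they received 20 μM test compound and/or 40 μM PI3K inhibitor for 24 h. Lysates in electrophoresis sample buffer were run on SDS-PAGE and transferred to PVDF. Membranes took primary antibodies overnight at 4°C and HRP secondary antibody for 1 h at room temperature. Detection was by chemiluminescence, with β-actin as loading control.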

[3] = system: A549 cells; assay: Alamar Blue cytotoxicity assay, A549; type: cell-based; conditions: Homo sapiens, A549, 72 h, read-out: IC50 (50% inhibition of cell growth)
Procedure, shortened: (§2)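 Cells were seeded at 3000 per well and incubated overnight at 37°C. They were then exposed for 72 h to a range of test compound concentrations, alone or combined with a PI3K inhibitor. Alamar Blue was added for 6 h and absorbance read at 570 and 600 nm. IC50 was derived by the median-effect principle, as mean ± SD of three independent experiments. A549 was kept in DMEM; other lines in RPMI 1640 with 10% FBS, at 37°C and 5% CO2.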

[4] = system: PC9/gef B4 cells; assay: Mouse xenograft model, PC9/gef B4; type: in vivo, BALB/c nude mice; conditions: PC9/gef B4-xenografted mice; LY294002 40 mg/kg i.p. daily
Procedure, shortened: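 PC9/gef B4 cells were implanted s.c. in the flank of male BALB/c nude mice, six weeks old. At about 70 mm3, mice were randomized into four groups: vehicle, test compound 5 mg/kg i.v. every other day ×5, PI3K inhibitor by daily i.p. injection, or the combination. Vehicle was saline with 8% DMSO, 6% Tween-80 and 16% cremophor. Caliper tumor volume was calculated as (length × width²)/2.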

[5] = system: H460 cells; assay: H460 xenograft: histopathology of tumor; type: in vivo, BALB/c nude mice; conditions: H460-xenografted mice; 29th day; histopathologic examination
Procedure, shortened: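 Nude mice were inoculated s.c. in the flank with H460 cells (approximately 3 × 10^6 to 5 × 10^6 in 100 μl PBS). Dosing began at about 100 mm3: test compound 5 mg/kg i.v. every other day ×5, PI3K inhibitor 40 mg/kg i.p. daily, or both. Tumors were taken 24 h after the final treatment for cleaved caspase-3 immunohistochemistry. Lungs were taken 29 days after transplantation for H&E histology.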

[6] = system: H460 cells; assay: Alamar Blue cytotoxicity assay, H460; type: cell-based; conditions: Homo sapiens, NCI-H460, 72 h, read-out: IC50 (50% inhibition of cell growth)
Procedure, shortened: as §2

[7] = system: PC9 cells; assay: Alamar Blue cytotoxicity assay, PC9; type: cell-based; conditions: Homo sapiens, PC-9, 72 h, read-out: IC50 (50% inhibition of cell growth)
Procedure, shortened: as §2

[8] = system: H460, A549, PC9, or PC9/gef B4 cells; assay: Mouse xenograft models, suppression of tumor growth; type: in vivo, BALB/c nude mice; conditions: H460, A549, PC9, PC9/gef B4 xenografts; BO-1509 5 mg/kg i.v. every other day times five; LY294002 40 mg/kg i.p. daily
[9] = system: PC9/gef B4 cells; assay: Alamar Blue cytotoxicity assay, PC9/gef B4; type: cell-based; conditions: Homo sapiens, 72 h, read-out: IC50 (50% inhibition of cell growth)
Procedure, shortened: as §2

[10] = Blood enzymes / biochemical parameters in treated mice; type: in vivo; conditions: 10th day; BALB/c nude mice; mean ± SD
Procedure, shortened: as §1

Basophils ([1]; BALB/c nude mice, mean ± SD): 0.07 ± 0.00 10^3/μl
Eosinophils ([1]; BALB/c nude mice, mean ± SD): 0.06 ± 0.01 10^3/μl
Hematocrit ([1]; BALB/c nude mice, mean ± SD): 54.1 ± 0.70%
Hemoglobin ([1]; BALB/c nude mice, mean ± SD): 16.25 ± 0.10 g/dL
Lymphocytes ([1]; BALB/c nude mice, mean ± SD): 0.81 ± 0.10 10^3/μl
Mean cell hemoglobin ([1]; BALB/c nude mice, mean ± SD): 15.40 ± 0.09 pg
Mean cell volume ([1]; BALB/c nude mice, mean ± SD): 51.5 ± 0.30 fL
Mean corpuscular hemoglobin concentration ([1]; BALB/c nude mice, mean ± SD): 29.90 ± 0.30 g/dL
Monocytes ([1]; BALB/c nude mice, mean ± SD): 0.15 ± 0.05 10^3/μl
Neutrophils ([1]; BALB/c nude mice, mean ± SD): 1.27 ± 0.10 10^3/μl
Platelets ([1]; BALB/c nude mice, mean ± SD): 783 ± 86 10^3/μl
RBC distribution width ([1]; BALB/c nude mice, mean ± SD): 20.90 ± 1.00%
RBCs ([1]; BALB/c nude mice, mean ± SD): 10.53 ± 0.10 10^6/μl
WBCs ([1]; BALB/c nude mice, mean ± SD): 2.37 ± 0.20 10^3/μl
decrease of RBC count and hemoglobin concentration ([1]; treated mice versus control): minimal changes
Alanine aminotransferase [10]: 31.6 ± 2.5 U/l
Blood urea nitrogen [10]: 25.0 ± 5.8 mg/dL
Glucose (GLU-P) [10]: 172 ± 23 mg/dL
LDH [10]: 463 ± 117 U/l
SMILES: O=c1cc(N2CCOCC2)oc2c(-c3ccccc3)cccc12 [LY294002, 2-(4-morpholinyl)-8-phenyl-4H-1-benzopyran-4-one]
BO-1509-induced increase in pNbs1 and Rad51 [2]: suppressed
IC50 [3]: 28.4 ± 4.3 µM
suppression of the tumor burden [4]: ~40%
metastasis in the lungs [5]: 80%
IC50 [6]: 111 ± 15.1 µM
IC50 [7]: 56.9 ± 1.1 µM
suppression of the tumor burden [8]: limited
IC50 [9]: 31.3 ± 3.8 µM
AST [10]: 75.6 ± 17.8 U/l
